This note sets out measurements from ChEMBL document CHEMBL1139389, “Discovery of the Poly(ADP-ribose) polymerase (PARP) inhibitor 2-[(R)-2-methylpyrrolidin-2-yl]-1H-benzimidazole-4-carboxamide (ABT-888) for the treatment of cancer” (J Med Chem, 2009).

Structures are written as SMILES.

The nature of data set [1]: Protein binding in cynomolgus monkey plasma at 5 uM. It counts as ADME, cell-free, Macaca fascicularis. As to conditions: read-out: PPB (converted).
The nature of data set [2]: Clearance in cynomolgus monkey at 2.5 mg/kg. It counts as ADME, organism-based, Macaca fascicularis. On the set-up: dose 2.5 mg/kg. As to conditions: in vivo.
A short description of data set [3]: AUC in cynomolgus monkey at 2.5 mg/kg, po. It counts as ADME, organism-based, Macaca fascicularis. More on the design: dose 2.5 mg/kg, route oral. As to conditions: plasma.
The target of the next data set is Cytochrome P450 3A4 (Homo sapiens, UniProt P08684). In words: Inhibition of CYP3A4 in human liver microsomes. In kind it is ADME, Microsome.
Another data set deals with T1, Cytochrome P450 1A2 (Homo sapiens, UniProt P05177).
T1 sequence (P05177 whole entry): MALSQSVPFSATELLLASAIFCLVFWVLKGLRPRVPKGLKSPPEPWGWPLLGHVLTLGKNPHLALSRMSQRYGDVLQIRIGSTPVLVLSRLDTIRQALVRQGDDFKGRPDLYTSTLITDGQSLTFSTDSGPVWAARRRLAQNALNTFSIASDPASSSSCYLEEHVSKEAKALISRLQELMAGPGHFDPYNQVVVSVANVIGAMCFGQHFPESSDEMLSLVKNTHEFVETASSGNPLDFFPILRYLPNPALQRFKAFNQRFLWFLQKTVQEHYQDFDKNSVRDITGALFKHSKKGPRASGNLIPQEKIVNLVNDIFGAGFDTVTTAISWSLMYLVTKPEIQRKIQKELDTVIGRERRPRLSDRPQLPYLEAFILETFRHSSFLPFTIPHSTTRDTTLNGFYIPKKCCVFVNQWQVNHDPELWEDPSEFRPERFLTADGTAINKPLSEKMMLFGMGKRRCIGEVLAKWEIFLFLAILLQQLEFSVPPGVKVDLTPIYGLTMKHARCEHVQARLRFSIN
The data set can be described thus: Inhibition of CYP1A2 in human liver microsomes. In kind it is ADME, Microsome. For orientation: Liver microsomes are a subcellular fraction often used to study metabolism.

The test system of another data set is B16-F10. The data set can be described thus: Potentiation of temozolomide-induced cytotoxicity against mouse B16F10 cells xenografted in C57BL/6 mouse assessed as growth inhibition at 12.5 mg/kg/day, po after 17 days relative to temozolomide monotherapy. It counts as functional. The essentials:
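B16F10 syngeneic model: 6×10^4 cells in 50% matrigel injected sc into the flank of 6–8 week old female C57BL/6 mice (20 g), allocated to groups by injection order. Inhibitor given po bid days 6–11 at 1, 5 or 12.5 mg/kg/day; temozolomide 50 mg/kg/day po qd days 6–11. Tumor volume by caliper as L×W²/2; TGI versus temozolomide alone.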

Data set [4] is described as follows: Protein binding in human plasma at 5 uM. As to conditions: read-out: PPB (converted). It counts as ADME, cell-free.
A short description of data set [5]: Oral bioavailability in Beagle dog at 2.5 mg/kg. In kind it is ADME, organism-based, Canis lupus familiaris. As to conditions: in vivo.
A short description of data set [6]: Half life in Beagle dog at 2.5 mg/kg, iv. In kind it is ADME, organism-based, Canis lupus familiaris. On the set-up: dose 2.5 mg/kg, route intravenous. As to conditions: in vivo.
Data set [7] in a line: Volume of distribution at steady state in CD1 mouse at 10 mg/kg. In kind it is ADME, organism-based. On the set-up: dose 10 mg/kg. As to conditions: in vivo, read-out: Vdss.
The nature of data set [8]: Oral bioavailability in CD1 mouse at 10 mg/kg. In kind it is ADME, organism-based. Particulars: in vivo. In outline: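 Mouse PK: oral dose 10 mg/kg in 2.5% EtOH, 1 drop Tween-80, 25% PEG400 in PBS; iv dose 3 mg/kg in 2.5% EtOH, 5% DMSO, 1 drop Tween-80, 25% PEG400 in PBS. Oral bioavailability, iv half-life, oral AUC and Cmax derived from plasma profiles.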
Data set [9] deals with MX1. The data set can be described thus: Potentiation of cyclophosphamide-induced cytotoxicity against human MX1 cells xenografted in SCID mouse assessed as growth inhibition at 12.5 mg/kg/day, sc osmotic minipump after 48 days relative to cyclophosphamide monotherapy. It counts as functional. As to conditions: route subcutaneous. The essentials: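 Female SCID mice bearing sc MX-1 brei (0.2 cc of 1:10, day 0), size-matched on day 15, 10 per group. Inhibitor 5, 12.5 or 25 mg/kg/day by sc osmotic minipump for 14 days from day 18; cyclophosphamide 12.5 mg/kg ip on days 20, 24 and 28. Volumes from caliper L×W²/2; TGI versus cyclophosphamide alone.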
For orientation: In xenograft studies the graft and the host belong to different species.

Data set [10] concerns MX1. In words: Potentiation of carboplatin-induced cytotoxicity against human MX1 cells xenografted in SCID mouse assessed as growth inhibition at 50 mg/kg/day, sc osmotic minipump after 42 days relative to carboplatin monotherapy. It counts as functional. Particulars: route subcutaneous. In outline:
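MX-1 xenograft: 0.2 cc of 1:10 tumor brei injected sc into the flank of female SCID mice on day 0; size-matched on day 15, 10 mice/group. Inhibitor 1–50 mg/kg/day by sc osmotic minipump for 14 days from day 18; carboplatin 10 mg/kg ip on days 20, 24 and 28. Caliper volumes as L×W²/2; TGI relative to carboplatin alone.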

Data set [11] is described as follows: Oral bioavailability in Sprague-Dawley rat at 5 mg/kg. It counts as ADME, organism-based. As to conditions: in vivo.
A short description of data set [12]: Volume of distribution at steady state in Sprague-Dawley rat at 5 mg/kg. In kind it is ADME, organism-based. On the set-up: dose 5 mg/kg. Particulars: in vivo, read-out: Vdss.
Data set [13] in a line: Clearance in Sprague-Dawley rat at 5 mg/kg. As to conditions: in vivo. It counts as ADME, organism-based. More on the design: dose 5 mg/kg.
Data set [14] is described as follows: Clearance in CD1 mouse at 10 mg/kg. It counts as ADME, organism-based. More on the design: dose 10 mg/kg. As to conditions: in vivo. In outline:
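Mouse pharmacokinetics. Oral dose of 10 mg/kg in 2.5% EtOH, 1 drop Tween-80 and 25% PEG400 in PBS. Intravenous dose of 3 mg/kg in 2.5% EtOH, 5% DMSO, 1 drop Tween-80 and 25% PEG400 in PBS.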

Data set [15] in a line: Protein binding in CD1 mouse plasma at 5 uM. In kind it is ADME, cell-free. Particulars: read-out: PPB (converted).

A word on the clearance: it is a measure of how efficiently the substance is removed, as volume per time. A word on the AUC: it is the area under the concentration-time curve, a measure of exposure. Usually TGI stands for the reduction of tumour growth relative to the control group. For orientation: bioavailability means the share of a dose that reaches the circulation, judged against a reference dose that is usually intravenous. What is called half-life is the time needed for the level to fall by half in the phase considered.

Chain of Cytochrome P450 3A4 (P08684 whole entry): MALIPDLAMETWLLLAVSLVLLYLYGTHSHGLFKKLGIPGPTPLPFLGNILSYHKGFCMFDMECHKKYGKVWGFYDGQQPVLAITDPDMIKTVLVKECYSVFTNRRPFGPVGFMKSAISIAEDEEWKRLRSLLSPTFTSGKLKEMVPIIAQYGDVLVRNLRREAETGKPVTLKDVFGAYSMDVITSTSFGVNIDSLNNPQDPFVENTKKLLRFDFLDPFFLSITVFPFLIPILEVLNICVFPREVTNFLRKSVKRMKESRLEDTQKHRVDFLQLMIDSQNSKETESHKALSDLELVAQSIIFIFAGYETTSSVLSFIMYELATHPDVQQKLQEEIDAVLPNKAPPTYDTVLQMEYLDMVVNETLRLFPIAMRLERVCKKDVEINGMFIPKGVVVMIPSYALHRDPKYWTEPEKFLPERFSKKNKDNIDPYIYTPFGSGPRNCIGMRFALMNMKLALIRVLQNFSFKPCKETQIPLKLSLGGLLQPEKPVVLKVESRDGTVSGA

Regarding `C[C@]1(c2nc3c(C(N)=O)cccc3[nH]2)CCCN1` [VELIPARIB], the fraction unbound at 5 µM in data set [1], in data set [4] and in [15] was 0.59 throughout. Also, the clearance in data set [2] was 18.3 mL/min/kg; in data set [13], 33.3 mL/min/kg; in data set [14], 68.3 mL/min/kg. Besides, in data set [3], the AUC was determined as 1300 ng·h/mL. In addition, the Activity result at Cytochrome P450 3A4 and on Cytochrome P450 1A2 was “Not Active” in each case. Besides, the TGI in the data set on B16-F10 was determined as 64%; with MX1 [9], 33%; with MX1 [10], 91%. Further, the bioavailability worked out at 72% in data set [5], 92% in data set [8] and 61% in data set [11]. The same molecule showed a half-life in data set [6] of 2.7 h. Besides, the Vd in data set [7] amounted to 9.4 L/kg; in data set [12], 3.6 L/kg.
